Test results as given in paper PMC5873441 (Diabetes, Obesity & Metabolism, 2018).
Where two headings read alike, the source gives them in different places.

Columns and labels:
[1] = Safety and tolerability of a single 0.5 mg dose; type: in vivo, human; conditions: single s.c. 0.5 mg
Summary of the method: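 After one 0.5 mg s.c. thigh dose, participants stayed in-house ≥5 days, then had visits on days 7, 8, 15, 22 and 29 and follow-up on day 36. Monitoring covered adverse events, hypoglycaemic episodes, haematology, biochemistry (amylase, lipase), coagulation, calcitonin, urinalysis, vital signs, physical examination, ECG and fasting plasma glucose.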

plasma protein (albumin) = type: in vitro ADME, human; conditions: surface plasmon resonance, in vitro on blood samples taken prior to dosing; across all hepatic function groups
[2] = type: in vivo, human
Summary of the method: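 Adults with normal hepatic function or mild, moderate or severe impairment (Child–Pugh), matched for age, sex and weight, each got one 0.5 mg s.c. thigh injection by pen. Plasma was sampled from pre-dose to 840 h and stored at −20°C. Proteins were precipitated, then LC‐MS/MS (0.729–60.8 nmol/L, analogue internal standard). AUC by non-compartmental methods; CL/F = dose/AUC0‐∞. Group ratios vs normal, with 90% CI.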

[3] = cited from earlier work
[4] = human, single s.c. 0.5 mg, mild hepatic impairment, n = 8

CC[C@H](C)[C@H](NC(=O)[C@H](Cc1ccccc1)NC(=O)[C@H](CCC(=O)O)NC(=O)[C@H](CCCCNC(=O)COCCOCCNC(=O)COCCOCCNC(=O)CC[C@H](NC(=O)CCCCCCCCCCCCCCCCC(=O)O)C(=O)O)NC(=O)[C@H](C)NC(=O)[C@H](C)NC(=O)[C@H](CCC(N)=O)NC(=O)CNC(=O)[C@H](CCC(=O)O)NC(=O)[C@H](CC(C)C)NC(=O)[C@H](Cc1ccc(O)cc1)NC(=O)[C@H](CO)NC(=O)[C@H](CO)NC(=O)[C@@H](NC(=O)[C@H](CC(=O)O)NC(=O)[C@H](CO)NC(=O)[C@@H](NC(=O)[C@H](Cc1ccccc1)NC(=O)[C@@H](NC(=O)CNC(=O)[C@H](CCC(=O)O)NC(=O)C(C)(C)NC(=O)[C@@H](N)Cc1cnc[nH]1)[C@@H](C)O)[C@@H](C)O)C(C)C)C(=O)N[C@@H](C)C(=O)N[C@@H](Cc1c[nH]c2ccccc12)C(=O)N[C@@H](CC(C)C)C(=O)N[C@H](C(=O)N[C@@H](CCCNC(=N)N)C(=O)NCC(=O)N[C@@H](CCCNC(=N)N)C(=O)NCC(=O)O)C(C)C [semaglutide]
serious adverse events or events leading to participant withdrawal ([1]; all groups): No serious adverse events
severe hypoglycaemic episodes ([1]; all groups): No severe hypoglycaemic episodes
changes in vital signs, clinical laboratory assessments, physical examination or ECG ([1]; normal or impaired hepatic function): No clinically relevant changes
median fraction of unbound semaglutide (plasma protein (albumin)): < 1%
AUC0‐last, ER (90% CI) vs no impairment ([2]; estimated ratio mild impairment/no impairment): 0.96 (0.76, 1.20)
Cmax, ER (90% CI) vs no impairment ([2]; estimated ratio mild impairment/normal function): 0.99 (0.80, 1.23)
AUC0‐∞, ER (90% CI) vs no impairment ([2]; estimated ratio mild impairment/normal function, single s.c. 0.5 mg): 0.95 (0.77, 1.16)
AUC0‐last, ER (90% CI) vs no impairment ([2]; estimated ratio moderate impairment/no impairment): 1.03 (0.92, 1.15)
Cmax, ER (90% CI) vs no impairment ([2]; estimated ratio moderate impairment/normal function): 1.02 (0.88, 1.18)
AUC0‐∞, ER (90% CI) vs no impairment ([2]; estimated ratio moderate impairment/normal function, single s.c. 0.5 mg): 1.02 (0.93, 1.12)
AUC0‐last, ER (90% CI) vs no impairment ([2]; estimated ratio severe impairment/no impairment): 0.93 (0.77, 1.13)
Cmax, ER (90% CI) vs no impairment ([2]; estimated ratio severe impairment/normal function): 1.15 (0.89, 1.48)
AUC0‐∞, ER (90% CI) vs no impairment ([2]; estimated ratio severe impairment/normal function, single s.c. 0.5 mg): 0.97 (0.84, 1.12)
AUC0‐last, estimated mean ([2]; human, single s.c. 0.5 mg, plasma LC-MS/MS, no hepatic impairment, n = 18): 2731 nmol^×h/L
AUC0‐last, estimated mean [2, 4]: 2621 nmol^×h/L
Tmax, median [2, 4]: 65.9 h
AUC0‐last, estimated mean ([2]; human, single s.c. 0.5 mg, moderate hepatic impairment, n = 10): 2807 nmol^×h/L
AUC0‐last, estimated mean ([2]; human, single s.c. 0.5 mg, severe hepatic impairment, n = 7): 2539 nmol^×h/L
CL/F, geometric mean (CV) ([2]; total apparent clearance, CV in %, severe hepatic impairment, n = 7): 0.043 (10.0) L/h
exposure in people with renal impairment vs normal renal function ([3]; after adjusting for specific baseline characteristics): comparable
administered dose excreted in urine as intact semaglutide ([3]; human, radioactive‐labelled compound): 3.1%
